According to ChEMBL document CHEMBL1165965, “Synthesis and structure-activity relationships of 1,2,3,4-tetrahydropyrido[2,3-b]pyrazines as potent and selective inhibitors of the anaplastic lymphoma kinase” (Bioorg Med Chem, 2010):

Key:
[1] = target: T1, Serine/threonine-protein kinase Nek1 (Homo sapiens) (UniProt Q96PY6); test: Inhibition of NEK1 at 1 uM
T1 sequence (whole entry): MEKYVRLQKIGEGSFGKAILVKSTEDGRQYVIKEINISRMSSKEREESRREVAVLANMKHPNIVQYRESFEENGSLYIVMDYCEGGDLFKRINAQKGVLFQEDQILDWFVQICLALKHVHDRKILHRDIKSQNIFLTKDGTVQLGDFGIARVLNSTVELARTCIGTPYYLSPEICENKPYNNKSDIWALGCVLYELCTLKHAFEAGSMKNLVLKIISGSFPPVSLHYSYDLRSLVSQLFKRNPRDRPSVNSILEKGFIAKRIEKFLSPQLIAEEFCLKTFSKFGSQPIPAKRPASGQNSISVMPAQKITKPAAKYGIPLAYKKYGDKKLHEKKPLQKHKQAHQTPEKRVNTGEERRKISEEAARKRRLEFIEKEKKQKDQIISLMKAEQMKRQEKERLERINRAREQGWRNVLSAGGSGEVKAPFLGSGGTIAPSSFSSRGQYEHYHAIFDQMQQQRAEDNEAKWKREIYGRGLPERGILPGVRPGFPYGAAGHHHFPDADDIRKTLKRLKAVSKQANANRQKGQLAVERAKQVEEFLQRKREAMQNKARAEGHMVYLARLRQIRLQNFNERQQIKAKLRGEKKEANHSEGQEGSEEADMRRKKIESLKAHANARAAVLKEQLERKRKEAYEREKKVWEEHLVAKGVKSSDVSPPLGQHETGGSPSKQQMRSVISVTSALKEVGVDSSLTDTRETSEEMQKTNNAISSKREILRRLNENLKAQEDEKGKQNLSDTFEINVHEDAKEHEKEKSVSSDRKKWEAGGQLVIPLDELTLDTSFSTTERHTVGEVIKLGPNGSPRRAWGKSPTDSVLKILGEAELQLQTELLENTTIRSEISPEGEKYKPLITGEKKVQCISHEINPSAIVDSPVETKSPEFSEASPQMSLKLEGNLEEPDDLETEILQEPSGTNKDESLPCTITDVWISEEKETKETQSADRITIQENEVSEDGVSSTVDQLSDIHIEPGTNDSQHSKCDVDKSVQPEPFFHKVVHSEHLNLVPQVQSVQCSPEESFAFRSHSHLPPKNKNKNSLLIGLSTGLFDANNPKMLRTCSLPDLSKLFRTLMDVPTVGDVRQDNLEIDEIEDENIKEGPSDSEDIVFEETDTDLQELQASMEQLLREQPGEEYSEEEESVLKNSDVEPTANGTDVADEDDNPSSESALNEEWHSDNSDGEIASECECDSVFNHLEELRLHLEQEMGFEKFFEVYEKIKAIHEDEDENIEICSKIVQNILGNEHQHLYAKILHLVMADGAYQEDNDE

[2] = target: T2, Serine/threonine-protein kinase ULK3 (Homo sapiens) (UniProt Q6PHR2); test: Inhibition of ULK3 at 1 uM
T2 sequence (whole entry): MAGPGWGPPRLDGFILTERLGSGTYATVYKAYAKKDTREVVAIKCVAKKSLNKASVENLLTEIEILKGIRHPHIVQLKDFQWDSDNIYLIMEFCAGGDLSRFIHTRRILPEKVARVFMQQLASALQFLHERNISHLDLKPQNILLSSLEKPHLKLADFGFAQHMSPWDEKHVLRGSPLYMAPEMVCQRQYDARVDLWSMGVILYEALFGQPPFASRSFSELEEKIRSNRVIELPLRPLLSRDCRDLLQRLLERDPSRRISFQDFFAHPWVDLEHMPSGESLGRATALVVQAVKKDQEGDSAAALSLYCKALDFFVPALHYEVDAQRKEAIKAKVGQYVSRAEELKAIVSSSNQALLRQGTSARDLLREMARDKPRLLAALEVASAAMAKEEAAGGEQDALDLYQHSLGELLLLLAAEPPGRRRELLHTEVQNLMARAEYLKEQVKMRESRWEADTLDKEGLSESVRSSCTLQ

[3] = target: BMP-2-inducible protein kinase (Homo sapiens) (UniProt Q9NSY1); test: Inhibition of BIKE at 1 uM
Summary of the method: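 Ambit KINOMEscan screen at a single concentration across a 250–400 kinase panel, recorded as percent inhibition. Selectivity was expressed as S(90), the fraction of kinases inhibited >90%.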

[4] = target: T3, Discoidin domain-containing receptor 2 (Homo sapiens) (UniProt Q16832); test: Inhibition of DDR2 at 1 uM
T3 sequence (whole entry): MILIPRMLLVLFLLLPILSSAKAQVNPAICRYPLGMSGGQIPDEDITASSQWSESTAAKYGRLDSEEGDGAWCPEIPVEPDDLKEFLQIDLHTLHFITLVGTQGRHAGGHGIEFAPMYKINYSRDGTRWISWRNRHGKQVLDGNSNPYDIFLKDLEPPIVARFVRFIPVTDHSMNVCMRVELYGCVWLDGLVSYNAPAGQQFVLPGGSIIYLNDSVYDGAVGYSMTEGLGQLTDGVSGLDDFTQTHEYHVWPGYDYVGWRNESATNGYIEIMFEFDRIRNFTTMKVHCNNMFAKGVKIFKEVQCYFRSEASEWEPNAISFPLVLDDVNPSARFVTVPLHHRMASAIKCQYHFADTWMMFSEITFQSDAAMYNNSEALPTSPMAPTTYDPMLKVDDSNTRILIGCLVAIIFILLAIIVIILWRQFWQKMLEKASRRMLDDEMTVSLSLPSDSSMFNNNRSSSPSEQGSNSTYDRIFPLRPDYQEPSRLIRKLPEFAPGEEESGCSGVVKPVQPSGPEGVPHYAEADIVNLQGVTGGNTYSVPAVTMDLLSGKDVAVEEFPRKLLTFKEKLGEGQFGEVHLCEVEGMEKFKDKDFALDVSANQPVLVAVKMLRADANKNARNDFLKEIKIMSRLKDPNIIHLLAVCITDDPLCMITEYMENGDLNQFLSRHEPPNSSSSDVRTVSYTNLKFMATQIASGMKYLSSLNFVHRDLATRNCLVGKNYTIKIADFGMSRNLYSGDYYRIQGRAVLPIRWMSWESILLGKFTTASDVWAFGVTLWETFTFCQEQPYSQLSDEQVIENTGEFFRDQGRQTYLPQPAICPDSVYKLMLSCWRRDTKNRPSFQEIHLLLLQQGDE

Sequence of BMP-2-inducible protein kinase (Homo sapiens) (Q9NSY1 whole entry, looked up): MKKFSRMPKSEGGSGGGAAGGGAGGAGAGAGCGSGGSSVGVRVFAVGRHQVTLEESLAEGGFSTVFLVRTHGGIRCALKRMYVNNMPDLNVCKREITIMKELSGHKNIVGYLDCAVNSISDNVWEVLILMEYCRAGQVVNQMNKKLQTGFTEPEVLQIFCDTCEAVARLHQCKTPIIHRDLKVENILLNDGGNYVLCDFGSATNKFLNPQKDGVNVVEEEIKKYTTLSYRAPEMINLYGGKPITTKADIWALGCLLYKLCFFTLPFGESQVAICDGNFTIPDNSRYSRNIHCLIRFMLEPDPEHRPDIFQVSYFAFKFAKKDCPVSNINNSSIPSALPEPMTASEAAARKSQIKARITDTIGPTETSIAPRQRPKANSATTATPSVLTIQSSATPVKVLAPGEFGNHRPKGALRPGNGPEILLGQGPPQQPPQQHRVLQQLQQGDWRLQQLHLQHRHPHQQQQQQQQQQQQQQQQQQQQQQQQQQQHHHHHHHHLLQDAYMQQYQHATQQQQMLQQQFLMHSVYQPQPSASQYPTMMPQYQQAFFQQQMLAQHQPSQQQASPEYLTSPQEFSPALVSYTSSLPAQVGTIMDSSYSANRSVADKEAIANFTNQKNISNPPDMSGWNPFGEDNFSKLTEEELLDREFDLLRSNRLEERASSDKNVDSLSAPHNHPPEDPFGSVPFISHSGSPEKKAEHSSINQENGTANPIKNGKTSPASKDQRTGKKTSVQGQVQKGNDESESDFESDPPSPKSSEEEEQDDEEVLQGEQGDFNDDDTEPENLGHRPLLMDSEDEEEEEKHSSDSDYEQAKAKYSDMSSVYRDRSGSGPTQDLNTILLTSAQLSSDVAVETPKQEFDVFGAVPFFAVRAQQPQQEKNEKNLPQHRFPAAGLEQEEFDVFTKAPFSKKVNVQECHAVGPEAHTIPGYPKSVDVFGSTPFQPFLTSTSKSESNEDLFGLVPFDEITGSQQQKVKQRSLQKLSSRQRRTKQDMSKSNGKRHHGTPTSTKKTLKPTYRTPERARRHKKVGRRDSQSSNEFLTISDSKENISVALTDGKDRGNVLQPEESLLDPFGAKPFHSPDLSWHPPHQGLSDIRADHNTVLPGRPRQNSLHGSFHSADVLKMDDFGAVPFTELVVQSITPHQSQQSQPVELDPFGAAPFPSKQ

Compound	inhibition [1]	inhibition [2]	inhibition [3]	inhibition [4]
CN1CCN(c2ccc(-c3cnc4c(c3)N(Cc3cc(Cl)ccc3Cl)CCN4)cn2)CC1	< 50%	< 50%	< 50%	< 50%
O=C(c1ccc(-c2cnc3c(c2)N(Cc2cc(Cl)ccc2C(F)(F)F)CCN3)cc1)N1CCCCC1			< 50%	
FC(F)(F)c1ccc(Cl)cc1CN1CCNc2ncc(-c3ccnc(N4CCNCC4)c3)cc21	< 50%	< 50%	< 50%	< 50%
CC(=O)N1CCN(c2cc(-c3cnc4c(c3)N(Cc3cc(Cl)ccc3C(F)(F)F)CCN4)ccn2)CC1	< 50%	< 50%	< 50%	< 50%
O=C(c1ccc(-c2cnc3c(c2)N(Cc2cc(Cl)ccc2C(F)(F)F)CCN3)cc1)N1CCC(N2CCCC2)CC1	< 50%		84%	< 50%
CN1CCN(c2ccc(-c3cnc4c(c3)N(Cc3c(F)ccc(F)c3Cl)CCN4)cn2)CC1	< 50%	< 50%	< 50%	< 50%

Next, values leading:

inhibition [1]	inhibition [2]	inhibition [3]	inhibition [4]	Compound
< 50%	< 50%	< 50%	< 50%	CN1CCN(c2ccc(-c3cnc4c(c3)N(Cc3cc(Cl)ccc3C(F)(F)F)CCN4)cn2)CC1
< 50%		< 50%	< 50%	COC1CCN(C(=O)c2ccc(-c3cnc4c(c3)N(Cc3cc(Cl)ccc3C(F)(F)F)CCN4)cc2)CC1
		< 50%		O=C(O)c1ccc(-c2cnc3c(c2)N(Cc2cc(Cl)ccc2C(F)(F)F)CCN3)cc1
< 50%	< 50%	< 50%	< 50%	CN1CCN(c2ccc(-c3cnc4c(c3)N(Cc3cc(F)ccc3F)CCN4)cn2)CC1
